Columns and labels:
[1] = biological target: T1, D(4) dopamine receptor (Homo sapiens, UniProt P21917); experiment: Displacement of [3H]-N-methylspiperone from human dopamine D4 receptor expressed in HEK293 cell membranes after 1 hr by liquid scintillation counting analysis
T1 sequence (P21917 whole entry): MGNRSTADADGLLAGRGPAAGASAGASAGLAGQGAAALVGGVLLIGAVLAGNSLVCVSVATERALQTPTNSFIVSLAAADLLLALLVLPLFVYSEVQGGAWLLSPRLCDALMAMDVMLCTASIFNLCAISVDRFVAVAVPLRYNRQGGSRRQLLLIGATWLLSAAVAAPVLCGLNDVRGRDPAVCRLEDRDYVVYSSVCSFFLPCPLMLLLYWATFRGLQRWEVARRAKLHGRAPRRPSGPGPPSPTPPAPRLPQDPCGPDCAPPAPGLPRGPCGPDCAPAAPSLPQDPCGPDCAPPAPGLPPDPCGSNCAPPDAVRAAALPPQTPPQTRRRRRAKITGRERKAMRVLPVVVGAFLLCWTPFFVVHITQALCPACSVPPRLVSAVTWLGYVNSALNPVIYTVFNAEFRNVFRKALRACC

[2] = biological target: D(2) dopamine receptor (Homo sapiens, UniProt P14416); experiment: Displacement of [3H]-N-methylspiperone from human dopamine D2 receptor expressed in HEK293 cell membranes after 1 hr by liquid scintillation counting analysis
Sequence of D(2) dopamine receptor (P14416 whole entry): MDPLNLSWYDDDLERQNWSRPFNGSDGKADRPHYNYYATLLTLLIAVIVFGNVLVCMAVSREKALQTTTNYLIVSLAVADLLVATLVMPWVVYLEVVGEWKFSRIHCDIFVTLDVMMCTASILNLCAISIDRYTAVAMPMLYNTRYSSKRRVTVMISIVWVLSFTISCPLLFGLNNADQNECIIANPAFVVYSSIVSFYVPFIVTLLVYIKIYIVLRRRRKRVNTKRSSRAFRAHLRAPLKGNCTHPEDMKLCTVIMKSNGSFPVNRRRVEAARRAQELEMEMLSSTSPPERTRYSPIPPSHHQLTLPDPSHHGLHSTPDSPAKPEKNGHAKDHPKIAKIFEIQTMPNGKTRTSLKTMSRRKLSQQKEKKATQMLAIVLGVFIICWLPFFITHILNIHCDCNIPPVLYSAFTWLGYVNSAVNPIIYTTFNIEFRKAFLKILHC

[3] = organism: Homo sapiens; experiment: Selectivity ratio of Ki for human dopamine D2 receptor to Ki for human dopamine D3 receptor
Procedure, shortened: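 Ki values from [3H]N-methylspiperone (0.4 nM) competition in membranes from HEK293 cells stably expressing human D2R or D3R, 10 μg protein per tube. Incubated 1 h at room temperature in triplicate, with 10 μM butaclamol defining nonspecific binding. […] Ratio is D2R Ki divided by D3R Ki.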

[4] = biological target: D(3) dopamine receptor (Homo sapiens, UniProt P35462); experiment: Displacement of [3H]-N-methylspiperone from human dopamine D3 receptor expressed in HEK293 cell membranes after 1 hr by liquid scintillation counting analysis
Sequence of D(3) dopamine receptor (P35462 whole entry): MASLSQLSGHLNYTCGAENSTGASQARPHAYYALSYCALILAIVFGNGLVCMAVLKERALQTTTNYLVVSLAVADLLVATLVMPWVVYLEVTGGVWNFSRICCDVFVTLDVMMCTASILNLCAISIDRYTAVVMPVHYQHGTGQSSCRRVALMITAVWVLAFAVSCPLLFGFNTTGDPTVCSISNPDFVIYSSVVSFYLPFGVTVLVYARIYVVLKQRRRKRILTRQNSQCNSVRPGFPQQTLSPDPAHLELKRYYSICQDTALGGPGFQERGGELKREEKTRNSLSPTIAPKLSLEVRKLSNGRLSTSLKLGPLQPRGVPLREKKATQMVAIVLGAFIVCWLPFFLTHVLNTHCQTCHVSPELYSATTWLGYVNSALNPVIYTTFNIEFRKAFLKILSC

[5] = Metabolic stability in mouse liver microsomes assessed as compound remaining at 1 uM after 60 mins by LC/MS/MS analysis in presence of NADPH regenerating system; assay type: ADME; conditions: read-out: Stability
[6] = Metabolic stability in mouse liver microsomes assessed as compound remaining at 1 uM after 30 mins by LC/MS/MS analysis in presence of NADPH regenerating system; assay type: ADME; conditions: read-out: Stability
Procedure, shortened: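 Mouse liver microsomes at 0.2 mg/mL with compound at 1 μM final, in 100 mM potassium phosphate pH 7.4. Reaction started by adding microsomes, triplicate. Sampled at 0, 30 and 60 min and quenched with ice-cold acetonitrile plus internal standard. Percent parent remaining measured by LC/MS/MS. Controls lacking NADPH were run; testosterone served as positive control.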

| SMILES | Ki [1] [nM] | Ki [2] [nM] | Ratio Ki [3] | Ki [4] [nM] | remaining at 1 h, 1 µM [5] [%] | remaining at 0.5 h, 1 µM [6] [%] |
| --- | --- | --- | --- | --- | --- | --- |
| COc1ccccc1N1CCN(CCCCc2cn(-c3ccc4ccccc4c3)nn2)CC1 | 299 | 31.5 | 11 | 2.93 |  |  |
| OC(CCn1cc(-c2ccc3ccccc3c2)nn1)CN1CCN(c2cccc(Cl)c2Cl)CC1 (racemic) | > 20000 | 18800 | 745 | 25.2 |  |  |
| OC(CCn1cc(-c2ccc3[nH]ccc3c2)nn1)CN1CCN(c2cccc(Cl)c2Cl)CC1 (racemic) |  | 963 | 165 | 5.85 | 35 | 45 |
| COc1ccccc1N1CCN(CCCCn2cc(-c3ccc4[nH]ccc4c3)nn2)CC1 | 222 | 43.7 | 8 | 5.48 |  |  |
| COc1ccccc1N1CCN(CC(O)CCn2cc(-c3ccc4[nH]ccc4c3)nn2)CC1 (racemic) |  | 789 | 23 | 33.6 | 27 | 44 |
| COc1ccccc1N1CCN(CCCCn2cc(-c3ccc4ncccc4c3)nn2)CC1 | 269 | 42.5 | 6.3 | 6.73 |  |  |
| Clc1cccc(N2CCN(CCCCn3cc(-c4ccc(-c5ccccc5)cc4)nn3)CC2)c1Cl | > 10000 | 2590 | 311 | 8.32 |  |  |
| COc1ccccc1N1CCN(CCCCn2cc(-c3ccc4c(c3)Cc3ccccc3-4)nn2)CC1 | 588 | 50.1 | 9 | 5.55 |  |  |
| COc1ccccc1N1CCN(CCCCn2cc(-c3ccccc3)nn2)CC1 | 480 | 137 | 6 | 22.9 |  |  |
| COc1ccccc1N1CCN(CC(O)CCn2cc(-c3ccc4ccccc4c3)nn2)CC1 (racemic) | > 2000 | 189 | 4.6 | 40.7 |  |  |
| Clc1cccc(N2CCN(CCCCn3cc(-c4ccc5c(c4)Cc4ccccc4-5)nn3)CC2)c1Cl | > 20000 | 885 | 63 | 14 |  |  |
| Clc1cccc(N2CCN(CCCCc3cn(-c4ccc5[nH]ccc5c4)nn3)CC2)c1Cl | 510 | 46.6 | 47 | 1 |  |  |
| COc1ccccc1N1CCN(CCCCc2cn(-c3ccccc3)nn2)CC1 | 486 | 53.6 | 10 | 5.42 |  |  |
| COc1ccccc1N1CCN(CC(O)CCn2cc(-c3ccc4c(c3)Cc3ccccc3-4)nn2)CC1 (racemic) | > 1000 | 607 | 33 | 18.5 |  |  |
| Clc1cccc(N2CCN(CCCCn3cc(-c4ccc5ccccc5c4)nn3)CC2)c1Cl | > 1000 | 103 | 13 | 7.7 |  |  |
| Clc1cccc(N2CCN(CCCCn3cc(-c4ccc5[nH]ccc5c4)nn3)CC2)c1Cl | > 2000 | 56.1 | 38 | 1.47 |  |  |

| SMILES | Ki [1] [nM] | Ki [2] [nM] | Ratio Ki [3] | Ki [4] [nM] | remaining at 1 h, 1 µM [5] [%] | remaining at 0.5 h, 1 µM [6] [%] |
| --- | --- | --- | --- | --- | --- | --- |
| O=C(NCCC(O)CN1CCN(c2cccc(Cl)c2Cl)CC1)c1cnc2ccccc2c1 (stereo unspecified) |  | 321 | 110 | 2.91 | 4 |  |
| COc1ccccc1N1CCN(CCCCc2cn(-c3cccc4ncccc34)nn2)CC1 | > 1000 | 83.4 | 6.4 | 13.1 |  |  |
| COc1ccccc1N1CCN(CCCCc2cn(-c3ccc4[nH]ccc4c3)nn2)CC1 | 353 | 51.8 | 17 | 3.1 |  |  |
| COc1ccccc1N1CCN(CC(O)CCn2cc(-c3ccccc3)nn2)CC1 (racemic) | > 3000 | 1210 | 7 | 173 |  |  |
| Clc1cccc(N2CCN(CCCCn3cc(-c4ccc5ncccc5c4)nn3)CC2)c1Cl | > 1000 | 53.9 | 40 | 1.35 |  |  |
| COc1ccccc1N1CCN(CC(O)CCn2cc(-c3ccc4ncccc4c3)nn2)CC1 (racemic) | > 3000 | 424 | 6.2 | 68.2 |  |  |
| OC(CCn1cc(-c2ccc(-c3ccccc3)cc2)nn1)CN1CCN(c2cccc(Cl)c2Cl)CC1 (racemic) | > 7000 | 15100 | 270 | 55.8 |  |  |
| COc1ccccc1N1CCN(CCCCc2cn(-c3ccc4c(c3)Cc3ccccc3-4)nn2)CC1 | 329 | 57.2 | 36 | 1.59 |  |  |
| COc1ccccc1-c1cn(CCC(O)CN2CCN(c3ccccc3OC)CC2)nn1 (racemic) | > 3000 | 1020 | 2.1 | 493 |  |  |
| OC(CCn1cc(-c2cnc3ccccc3c2)nn1)CN1CCN(c2cccc(Cl)c2Cl)CC1 (racemic) |  | 244 | 14 | 18 | 26 |  |
| COc1ccccc1N1CCN(CC(O)CCn2cc(-c3ccc(-c4ccccc4)cc3)nn2)CC1 (racemic) | > 2000 | 819 | 27 | 30.5 |  |  |
| Clc1cccc(N2CCN(CCCCc3cn(-c4ccc5ccccc5c4)nn3)CC2)c1Cl | > 2000 | 80.8 | 21 | 3.8 |  |  |
| Clc1cccc(N2CCN(CCCCc3cn(-c4ccc5c(c4)Cc4ccccc4-5)nn3)CC2)c1Cl | 4450 | 424 | 84 | 5.05 |  |  |
| COc1ccccc1N1CCN(CCCCn2cc(-c3ccc4ccccc4c3)nn2)CC1 | 232 | 23.3 | 2.1 | 11.1 |  |  |
| COc1ccccc1N1CCN(CCCCn2cc(-c3ccc(-c4ccccc4)cc3)nn2)CC1 | 425 | 69 | 12 | 5.88 |  |  |

Reference: ChEMBL document CHEMBL3588746, “Using click chemistry toward novel 1,2,3-triazole-linked dopamine D3 receptor ligands” (Bioorg Med Chem, 2015)
